Experimental findings from ChEMBL document CHEMBL3576816, “5'-Silylated 3'-1,2,3-triazolyl Thymidine Analogues as Inhibitors of West Nile Virus and Dengue Virus” (J Med Chem, 2015) are described below.

The structures appear in SMILES notation. pEC50: −log10 of the molar value. Calls of active or inactive are those of the source. The calls are words filed in the database; no cut-off is given here.

Data set [1] in a line: Cytotoxicity against BHK cells infected with West Nile virus replicon assessed as cell viability after 3 days by CellTiter 96 aqueous one solution cell proliferation assay. The note with it: hamster, 72 h. Format: cell-based, Mesocricetus auratus. The method, boiled down:
(§1)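 WNV replicon BHK cells, about 3 × 10^3/well, plated without antibiotic selection; next day compound in DMSO (10 μM final for screening, or eight serial dilutions), 3 days at 37°C, 5% CO2. Tetrazolium reagent, absorbance 450 nm, triplicate means versus DMSO wells; CC50 = 50% reduction in proliferation; CC50s mean ± SD of two experiments, top dose 200 μM.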

For data set [2], the system named is Dengue virus. Description: Antiviral activity against Dengue virus infected in BHK pD2-hRucPac-2ATG cells assessed as inhibition of viral replication after 3 days by luciferase reporter gene assay. Type of data set: functional, organism-based. The note with it: 72 h. In outline: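 BHK DENV subgenomic replicon line carrying Renilla luciferase, kept on 3 μg/mL puromycin; 1.5 × 10^3 cells/well plated without selection, compounds in DMSO added next day to triplicate wells, at 10 μM final for screening or eight serial dilutions. Live-cell Renilla substrate after 3 days, luminescence versus DMSO wells; EC50 = 50% luciferase reduction; MPA 1 μM control.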

Data set [3] can be described thus: Cytotoxicity against BHK cells infected with Dengue virus replicon assessed as cell viability after 3 days by CellTiter 96 aqueous one solution cell proliferation assay. The note with it: hamster, 72 h. Type of data set: cell-based, Mesocricetus auratus. In outline: (§2)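 DENV replicon BHK cells, 1.5 × 10^3/well, plated without antibiotic selection; next day compound in DMSO (10 μM final for screening, or eight serial dilutions), 3 days at 37°C, 5% CO2. Tetrazolium (MTS-type) reagent, absorbance 450 nm, triplicate means versus DMSO wells; CC50 = 50% reduction in proliferation; CC50s mean ± SD of two experiments, top dose 200 μM.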
(In general: Replicon systems follow genome replication, usually without infectious particles.)

Data set [4] concerns Human immunodeficiency virus 1. Description: Antiviral activity against HIV1. Format: functional, organism-based.
The subject of the next data set is dengue virus type 3. The data set is described as follows: Displacement of [3H]-SAM from biotinylated Dengue virus 3 methyltransferase expressed in Escherichia coli at 20 uM preincubated for 20 mins followed by [3H]-SAM addition measured after 15 mins by scintillation counting analysis. In outline: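 Biotinylated refolded E. coli-expressed DENV3 MTase (580 nM) with SPA beads (1.5 mg/mL) and 20 μM competitor (compound, SAM or sinefungin) in Tris pH 7.5 buffer with NaCl, KCl, MgCl2, MnCl2, CHAPS, 20 min at 23°C; 3H-SAM (425 nM) added, 15 min at 23°C, centrifuged, scintillation proximity counting.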

In data set [5] the target is Human immunodeficiency virus type 1 reverse transcriptase (Human immunodeficiency virus 1) (UniProt Q72547). The data set is described as follows: Inhibition of HIV1 reverse transcriptase.
For data set [6], the system named is unidentified influenza virus. The data set is described as follows: Antiviral activity against Influenzae virus. Format: functional, organism-based.
The next data set has as its system Human betaherpesvirus 5. The data set is described as follows: Antiviral activity against Human cytomegalovirus. Format: functional, organism-based.
Another data set concerns Hepatitis C virus. The data set is described as follows: Antiviral activity against HCV. Type of data set: functional, organism-based. Particulars: Hepacivirus hominis.
The subject of data set [7] is West Nile virus. Description: Antiviral activity against West Nile virus infected in BHK-WII RepRen1B cells assessed as inhibition of viral replication at 10 uM after 3 days by luciferase reporter gene assay relative to control. Type of data set: functional. Particulars: 72 h. The method, boiled down:
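Compound (DMSO, 10 μM final) added next day in triplicate; lycorine 1 μM served as control inhibitor. Three days on, live-cell Renilla substrate (1:1000 in phenol-red-free DME, 10% FBS) replaced medium. Luminescence measured; triplicate means compared with DMSO-alone wells.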
A general note: In a reporter assay the amount or activity of a reporter protein is the signal.

The nature of data set [8]: Cytotoxicity against BHK cells infected with West Nile virus replicon assessed as cell viability at 10 uM after 3 days by CellTiter 96 aqueous one solution cell proliferation assay relative to control. Format: cell-based, Mesocricetus auratus. The note with it: hamster, bhk, 72 h, 10 µM. The method, boiled down:
as §1

Data set [9] concerns Dengue virus. The data set is described as follows: Antiviral activity against Dengue virus infected in BHK pD2-hRucPac-2ATG cells assessed as inhibition of viral replication at 10 uM after 3 days by luciferase reporter gene assay relative to control. Format: functional. Particulars: 72 h. The method, boiled down: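 Renilla luciferase-bearing DENV subgenomic replicon BHK cells, kept on 3 μg/mL puromycin, seeded at 1.5 × 10^3/well without selection. Next day, 10 μM final compound in DMSO added to triplicate wells; MPA 1 μM as control inhibitor. After 3 days, medium swapped for live-cell Renilla substrate (1:1000, phenol-red-free DME, 10% FBS). Luminescence read; triplicate mean compared with DMSO-only wells.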

Data set [10] in a line: Cytotoxicity against BHK cells infected with Dengue virus replicon assessed as cell viability at 10 uM after 3 days by CellTiter 96 aqueous one solution cell proliferation assay relative to control. Type of data set: cell-based, Mesocricetus auratus. The note with it: hamster, bhk, 72 h, 10 µM. The method, boiled down:
as §2

The subject of data set [11] is West Nile virus. Description: Antiviral activity against West Nile virus infected in BHK-WII RepRen1B cells assessed as inhibition of viral replication after 3 days by luciferase reporter gene assay. Format: functional, organism-based. The note with it: 72 h.

A word on the CC50: it is the concentration that lowers cell viability or growth by half. The term pEC50 denotes −log10 of the EC50, conventionally taken in molar units. As usually defined, the inhibition is the percentage by which the read-out fell short of the control. Consider `Cc1cn([C@H]2C[C@H](n3nncc3C3CCCCC3)[C@@H](CO[Si](C)(C)C(C)(C)C)O2)c(=O)[nH]c1=O`, for which the values for the CC50 in [1] and in data set [3] were 24 µM and 22 µM, respectively. Besides, the figures for the pEC50 with Dengue virus [2] and with West Nile virus [11] were 5.12 and 5.15, respectively. Moreover, the outcome (in data set [4]; in data set [6]; in the data set on Human betaherpesvirus 5; in the data set on Hepatitis C virus) was inactive. In the data set on dengue virus type 3, the inhibition result is “Active”. Moreover, the inhibition result in data set [5] was “inactive”. Besides, the figures for the inhibition at 10 µM with West Nile virus [7] and in the data set with Dengue virus [9] were 85% and 75%, respectively. The figures for the Activity in data set [8] and in data set [10] were 100% and 93%, respectively.

Regarding `Cc1cn([C@H]2C[C@H](NC(=O)c3cccc4ccccc34)[C@@H](CO[Si](C)(C)C(C)(C)C)O2)c(=O)[nH]c1=O`, the CC50 in data set [1] was > 200 µM. In addition, the result (in data set [4]; in data set [6]; in the data set with Human betaherpesvirus 5; with Hepatitis C virus) was inactive. For the same compound, the inhibition result in the data set with dengue virus type 3 is “Active”. For the same compound, the inhibition entry in data set [5] was “inactive”. Also, the inhibition at 10 µM worked out at 37% with West Nile virus [7] and 11% in the data set on Dengue virus [9]. The values for the Activity in data set [8] and in data set [10] were 94% and 99%, respectively. Besides, in the data set with West Nile virus [11], the pEC50 was 4.48.

Consider `Cc1cn([C@H]2C[C@H](N3C(=O)CSC3c3c4ccccc4cc4ccccc34)[C@@H](CO[Si](C)(C)C(C)(C)C)O2)c(=O)[nH]c1=O` (mixture of isomers), for which, in [1], the CC50 is 27 µM. Moreover, the result (in [4]; in data set [6]; in the data set with Human betaherpesvirus 5; in the data set on Hepatitis C virus) was inactive. Further, the inhibition entry with dengue virus type 3 is “Active”. In data set [5], the inhibition result was “inactive”. In addition, the inhibition at 10 µM came to 85% in the data set with West Nile virus [7] and 46% in the data set with Dengue virus [9]. The Activity was found to be 90% in data set [8] and 97% in [10]. Besides, the pEC50 with West Nile virus [11] was 5.05.

For the compound `Cc1cn([C@H]2C[C@H](NS(=O)(=O)c3ccc4ccccc4c3)[C@@H](CO[Si](C)(C)C(C)(C)C)O2)c(=O)[nH]c1=O`, the CC50 stood at 12 µM in data set [1] and 14 µM in data set [3]. In addition, the pEC50 with Dengue virus [2] was 5.13; in the data set on West Nile virus [11], 5.08. Besides, the inhibition result in the data set with dengue virus type 3 was “Active”.

As to `Cc1cn([C@H]2C[C@H](n3nncc3-c3ccccc3)[C@@H](CO[Si](C)(C)C(C)(C)C)O2)c(=O)[nH]c1=O`, the CC50 came out at 32 µM in [1] and 31 µM in data set [3]. Further, the pEC50 in the data set on Dengue virus [2] was 4.85; in the data set with West Nile virus [11], 5.08. Besides, the result (in data set [4]; in data set [6]; in the data set with Human betaherpesvirus 5; in the data set with Hepatitis C virus) was inactive. Also, the inhibition result in the data set on dengue virus type 3 is “Active”. Also, in data set [5], the inhibition entry is “inactive”. For the same compound, the inhibition at 10 µM was found to be 93% in the data set with West Nile virus [7] and 51% in the data set with Dengue virus [9]. Also, the Activity in [8] turned out to be 99%; in data set [10], 93%.

Take `COc1ccc2cc(-c3cnnn3[C@H]3C[C@H](n4cc(C)c(=O)[nH]c4=O)O[C@@H]3CO[Si](C)(C)C(C)(C)C)ccc2c1`: the CC50 came out at 13 µM in [1] and 7.9 µM in data set [3]. The pEC50 was 5.14 with Dengue virus [2] and 5.54 in the data set with West Nile virus [11]. For the same compound, the result (in [4]; in data set [6]; in the data set on Human betaherpesvirus 5; in the data set with Hepatitis C virus) was inactive. For the same compound, the inhibition result with dengue virus type 3 is “Active”. For the same compound, the inhibition entry in [5] is “inactive”. Moreover, the inhibition at 10 µM worked out at 97% in the data set with West Nile virus [7] and 85% in the data set on Dengue virus [9]. Moreover, the Activity was determined as 100% in [8] and 86% in data set [10].

`Cc1cn([C@H]2C[C@H](NC(=O)Nc3cccc4ccccc34)[C@@H](CO[Si](C)(C)C(C)(C)C)O2)c(=O)[nH]c1=O`: in the data set with Dengue virus [2], the pEC50 was 4.96. In addition, the CC50 in [3] came to 23 µM. In addition, in the data set on dengue virus type 3, the inhibition entry was “Active”.
